Measured values published in ChEMBL document CHEMBL1671645, “Pharmacokinetics and absorption of posaconazole oral suspension under various gastric conditions in healthy volunteers” (Antimicrob Agents Chemother, 2009).

Columns and labels:
[1] = AUC in fasted healthy human at 400 mg administered as single dose suspension coadministered with acidic carbonated beverage; assay type: ADME, organism-based; conditions: plasma
Method in brief: (§1)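 This was a four-way crossover in 12 healthy subjects with 7–10 day washouts. Each took one fasting 400 mg oral suspension dose, with 12 oz ginger ale and/or esomeprazole 40 mg once each morning on days −2 to 1, with dosing on day 1. Plasma was sampled 0–168 h and measured by LC-MS/MS (LLOQ 5.00 ng/ml). Analysis was noncompartmental, with CL/F = dose/AUC_I and V/F = (CL/F)/K.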

[2] = Half life in fasted healthy human at 400 mg administered as single dose suspension; assay type: ADME, organism-based; conditions: in vivo
Method in brief: (§2)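 Single oral suspension dose in fasting healthy volunteers, alone, with 12 oz ginger ale, after esomeprazole 40 mg once each morning days −2 to 1, or both; four-way crossover, 7–10-day washout. EDTA plasma 0–168 h. LC-MS/MS (LLOQ 5.00 ng/ml). t1/2 = ln(2)/K from terminal log-linear regression; Tmax median.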

[3] = Tmax in fasted healthy human at 400 mg administered as single dose suspension coadministered with acidic carbonated beverage; assay type: ADME, organism-based; conditions: in vivo; method in brief: as §2
[4] = Apparent volume of distribution in fasted healthy human at 400 mg administered as single dose suspension after consumption of high fat meal; assay type: ADME, organism-based; conditions: in vivo, read-out: Vc/F
Method in brief: (§3)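 In a crossover of 12 healthy subjects, each took a single 400 mg oral suspension dose 5 min before, midway through (about 10 min into a 20-min meal), or 20 min after a high-fat meal of about 50 g fat. Plasma was drawn 0–168 h and measured by LC-MS/MS. Parameters are noncompartmental, with AUC to the last measurable time.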

[5] = Tmax in fasted healthy human at 400 mg administered as single dose suspension 5 mins before consumption of high fat meal; assay type: ADME, organism-based; conditions: in vivo
Method in brief: (§4)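 Single oral suspension dose in healthy volunteers while fasting, 5 min before, midway through (about 10 min into a 20-min meal), or 20 min after a high-fat meal (approx 50 g fat); four-way crossover, 7–10-day washout. Plasma 0–168 h by LC-MS/MS (LLOQ 5.00 ng/ml). t1/2 = ln(2)/K; Tmax median.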

[6] = AUC in fasted healthy human at 400 mg administered as single dose suspension after 20 mins after consumption of high fat meal; assay type: ADME, organism-based; set-up: dose 400 mg; conditions: plasma; method in brief: as §3
[7] = Tmax in healthy human at 400 mg administered as single dose suspension coadministered with nutritional supplement and 4 mg loperamide as two 2 mg tablets; assay type: ADME, organism-based; conditions: in vivo
Method in brief: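 Oral suspension (40 mg/ml) single dose with nutritional supplement plus loperamide 4 mg single dose, healthy volunteers, three-way crossover with 7–10-day washout. EDTA plasma drawn predose and 1–168 h postdose. LC-MS/MS assay (LLOQ 5.00 ng/ml). Noncompartmental parameters; Tmax reported as median (range).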

[8] = Cmax in fasted healthy human plasma at 400 mg administered as single dose suspension coadministered with acidic carbonated beverage; assay type: ADME, organism-based; set-up: dose 400 mg; method in brief: as §1
[9] = Apparent total body clearance in healthy human at 400 mg administered as single dose suspension coadministered with nutritional supplement; assay type: ADME, organism-based; conditions: in vivo
Method in brief: (§5)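 A three-way crossover in 13 healthy subjects gave one 400 mg oral suspension dose with a nutritional supplement, either alone, with metoclopramide 10 mg orally three times daily on the day before and the day of dosing, or with a single 4 mg dose of loperamide. Plasma was taken 0–168 h for LC-MS/MS. Analysis was noncompartmental.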

[10] = Apparent volume of distribution in fasted healthy human at 400 mg administered as single dose suspension coadministered with acidic carbonated beverage; assay type: ADME, organism-based; conditions: in vivo, read-out: Vc/F; method in brief: as §1
[11] = Apparent volume of distribution in healthy human at 400 mg administered as single dose suspension coadministered with nutritional supplement and 10 mg metoclopramide; assay type: ADME, organism-based; conditions: in vivo, po, read-out: Vc/F; method in brief: as §5
Homo sapiens [12] = assay: Toxicity in healthy human assessed as dizziness at 200 mg QID, po administered as suspension for 7 days; assay type: organism-based; conditions: in vivo, 168 h
Method in brief: (§6)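 Healthy volunteers monitored for adverse events, vital signs, clinical laboratory values and 12-lead ECG. Adverse events tabulated by body system or organ class and severity and summarized by treatment across the crossover regimens.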

[13] = Half life in healthy human at 400 mg administered as single dose suspension coadministered with nutritional supplement; assay type: ADME, organism-based; conditions: in vivo
Method in brief: (§7)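 Single oral suspension dose with nutritional supplement, alone or with metoclopramide 10 mg orally three times daily on the day before and the day of dosing; three-way crossover, 7–10-day washout. EDTA plasma predose to 168 h, LC-MS/MS (LLOQ 5.00 ng/ml). t1/2 = ln(2)/K from terminal slope; Tmax median.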

[14] = Tmax in fasted healthy human at 400 mg BID, po administered as suspension for 7 days; assay type: ADME, organism-based; conditions: in vivo
Method in brief: (§8)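 Healthy volunteers given oral suspension (40 mg/ml) for 7 days, fasted or with nutritional supplement (Boost); four-way crossover, 14–21-day washout, nonfat snacks ≤800 cal/day allowed. On day 7 only the morning dose was given; plasma sampled predose to 168 h after it. LC-MS/MS (LLOQ 5.00 ng/ml). t1/2 = ln(2)/K from log-linear terminal slope; Tmax as median.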

[15] = Half life in fasted healthy human at 400 mg administered as single dose suspension after consumption of high fat meal; assay type: ADME, organism-based; conditions: in vivo; method in brief: as §4
[16] = Half life in healthy human at 400 mg BID, po administered as suspension for 7 days coadministered with nutritional supplement; assay type: ADME, organism-based; conditions: in vivo; method in brief: as §8
[17] = Tmax in fasted healthy human at 400 mg administered as single dose suspension coadministered with acidic carbonated beverage and proton pump inhibitor; assay type: ADME, organism-based; conditions: in vivo; method in brief: as §2
Homo sapiens [18] = assay: Toxicity in healthy human assessed as headache at 400 mg BID, po administered as suspension for 7 days coadministered with nutritional supplement; assay type: organism-based; conditions: in vivo, 168 h
Method in brief: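 Healthy volunteers (n = 12) took oral posaconazole suspension (40 mg/ml) for 7 days in a four-way randomized crossover with a 14- to 21-day washout. Subjects stayed fasted throughout, with nonfat snacks up to 800 cal/day allowed. Where given, Boost was taken with each dose. Safety covered adverse events, vital signs, clinical labs and 12-lead ECG, with AEs tabulated by body system and severity per treatment.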

Homo sapiens [19] = assay: Toxicity in healthy human assessed as adverse events at 400 mg administered as single dose suspension coadministered with nutritional supplement and 4 mg loperamide as two 2 mg tablets; assay type: organism-based; conditions: in vivo; method in brief: as §6
[20] = Cmax in plasma in hematopoietic stem cell transplant recipient human with GVHD and diarrhea; assay type: ADME, organism-based
[21] = Cmax in fasted healthy human plasma at 400 mg administered as single dose suspension coadministered with proton pump inhibitor; assay type: ADME, organism-based; set-up: dose 400 mg; method in brief: as §1
[22] = AUC in fasted healthy human at 400 mg administered as single dose suspension 5 mins before consumption of high fat meal; assay type: ADME, organism-based; conditions: plasma; method in brief: as §3
[23] = AUC in fasted healthy human at 400 mg administered as single dose suspension; assay type: ADME, organism-based; conditions: plasma
[24] = Tmax in healthy human at 400 mg administered as single dose suspension coadministered with nutritional supplement; assay type: ADME, organism-based; conditions: in vivo; method in brief: as §7
[25] = Cmax in fasted healthy human plasma at 400 mg administered as single dose suspension coadministered with acidic carbonated beverage and proton pump inhibitor; assay type: ADME, organism-based; set-up: dose 400 mg; method in brief: as §1
Homo sapiens [26] = assay: Apparent total body clearance in fasted healthy human at 200 mg QID, po administered as suspension for 7 days; assay type: ADME, organism-based; conditions: in vivo, 168 h
Method in brief: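 Twelve healthy subjects took oral suspension for 7 days as 400 mg BID or 200 mg QID, either fasting or with a Boost-type nutritional supplement, in a crossover with 14–21 day washouts. Nonfat snacks of 800 cal/day or less were allowed. Plasma was sampled 0–168 h after the day-7 morning dose only and analysed by LC-MS/MS. AUC is AUC_τ, normalized to dose.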

Question: For CC[C@@H]([C@H](C)O)n1ncn(-c2ccc(N3CCN(c4ccc(OC[C@@H]5CO[C@@](Cn6cncn6)(c6ccc(F)cc6F)C5)cc4)CC3)cc2)c1=O [POSACONAZOLE], which AUC [1] is on record?
Answer: 9610 ng·h/mL

Question: What about the half-life [2] of the same compound?
Answer: 27.4 h

Question: And the Tmax [3]?
Answer: 4 h

Question: And the Vd/F [4]?
Answer: 757 L

Question: What about the Tmax [5] of the same compound?
Answer: 7 h

Question: What about the AUC at 20 min [6] of the same compound?
Answer: 21000 ng·h/mL

Question: And the Tmax [7]?
Answer: 5 h

Question: And the Cmax [8]?
Answer: 286 ng/mL

Question: What about the CL/F [9] of the same compound?
Answer: 823 mL/min

Question: What about the Vd/F [10] of the same compound?
Answer: 1840 L

Question: And the Vd/F [11]?
Answer: 2280 L

Question: What about the Activity (Homo sapiens [12]) of the same compound?
Answer: 33%

Question: What about the half-life [13] of the same compound?
Answer: 24.3 h

Question: What about the Tmax [14] of the same compound?
Answer: 6 h

Question: And the half-life [15]?
Answer: 22.6 h

Question: What about the half-life [16] of the same compound?
Answer: 29.5 h

Question: What about the Tmax [17] of the same compound?
Answer: 6 h

Question: And the Activity (Homo sapiens [18])?
Answer: 25%

Question: What about the Activity (Homo sapiens [19]) of the same compound?
Answer: 38%

Question: What about the Cmax [20] of the same compound?
Answer: 623 ng/mL

Question: What about the Cmax [21] of the same compound?
Answer: 76.7 ng/mL

Question: And the AUC at 5 min [22]?
Answer: 10000 ng·h/mL

Question: What about the AUC [23] of the same compound?
Answer: 4280 ng·h/mL

Question: And the Tmax [24]?
Answer: 5.5 h

Question: And the Cmax [25]?
Answer: 93.3 ng/mL

Question: And the CL/F (Homo sapiens [26])?
Answer: 21.2 L/h
